This note sets out measurements from ChEMBL document CHEMBL1148594, “Novel 4-oxo-1,4-dihydroquinoline-3-carboxamide derivatives as new CB2 cannabinoid receptors agonists: synthesis, pharmacological properties and molecular modeling” (J Med Chem, 2006).

The target in test [1] is T1, Cannabinoid receptor 2 (Homo sapiens, UniProt P34972). The experiment in a line: Displacement of [3H]CP-55940 from human CB2 receptor at 10 uM. An outline of the steps: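 Single-concentration screen at 10 µM on CHO-hCB2 membranes (40 µg) against 1 nM [3H]-CP-55,940, 1 h at 30 °C, pH 7.4 Tris/MgCl2/EDTA/0.5% BSA. HU-210 10 µM defines nonspecific binding. Filtered, counted, reported as percent specific radioligand displacement. At least four experiments in duplicate, mean ± SEM.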
T1 sequence (P34972 whole entry): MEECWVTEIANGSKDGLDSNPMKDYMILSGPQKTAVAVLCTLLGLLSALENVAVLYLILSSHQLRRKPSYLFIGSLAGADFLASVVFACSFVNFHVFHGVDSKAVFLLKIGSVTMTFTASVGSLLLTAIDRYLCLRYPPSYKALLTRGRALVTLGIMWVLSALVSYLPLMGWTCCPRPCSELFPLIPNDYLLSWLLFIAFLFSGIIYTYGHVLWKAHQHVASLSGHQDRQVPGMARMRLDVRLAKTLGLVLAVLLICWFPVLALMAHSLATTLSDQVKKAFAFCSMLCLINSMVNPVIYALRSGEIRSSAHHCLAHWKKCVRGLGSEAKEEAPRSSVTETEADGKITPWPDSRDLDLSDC

Test [2] concerns the target T2, Cannabinoid receptor 1 (Homo sapiens, UniProt P21554). Put plainly: Displacement of [3H]SR-141716A from human CB1 receptor at 10 uM. An outline of the steps:
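Single-concentration screen at 10 µM on membranes of CHO cells stably expressing human CB1 (40 µg) against 1 nM [3H]-SR-141716A, 1 h at 30 °C, pH 7.4 Tris/MgCl2/EDTA/0.5% BSA. HU-210 10 µM for nonspecific binding. Reported as percent displacement. At least four experiments in duplicate.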

Test [3] has as its target T1, Cannabinoid receptor 2. The experiment in a line: Displacement of [3H]CP-55940 from human CB2 receptor.
For test [4], the target named is T1, Cannabinoid receptor 2. The experiment in a line: Effect on human CB2 receptor stimulation by [35S]GTP-gamma-S binding at 10 uM (basal value set at 100%). Type of test: functional. In outline: (§1)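 CHO-hCB2 membranes (40 µg) at 30 °C for 1 h in pH 7.4 Tris/MgCl2/EDTA/100 mM NaCl/0.1% BSA with 20 µM GDP. Started by 0.05 nM [35S]-GTPγS (final). Nonspecific binding with 100 µM Gpp(NH)p. Stopped with ice-cold buffer, filtered on GF/B, counted. EC50 by nonlinear regression. Single-point tests at 10 µM, three experiments in duplicate, one-way ANOVA with Dunnett test.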
A general note: GTPγS resists hydrolysis and so accumulates on activated G proteins.

Test [5] deals with T1, Cannabinoid receptor 2. The experiment in a line: Effect on [35S]GTP-gamma-S binding to human CB2 receptor. The format is functional. In outline:
as §1

Test [6] addresses T2, Cannabinoid receptor 1.
The target in test [7] is Cannabinoid receptor (Homo sapiens) (UniProt P34972+P21554). The experiment in a line: Selectivity ratio of human CB2 receptor versus human CB1 receptor in human. Type of test: protein assay. In outline:
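Ratio of Ki values from [3H]-SR-141716A (hCB1) and [3H]-CP-55,940 (hCB2) competition binding on CHO cell membranes. Ki from IC50 by Cheng-Prusoff, given only when Ki was obtained at both receptors.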

Where only a bound is given, the exact number is not on record here.

T2 sequence (P21554 whole entry): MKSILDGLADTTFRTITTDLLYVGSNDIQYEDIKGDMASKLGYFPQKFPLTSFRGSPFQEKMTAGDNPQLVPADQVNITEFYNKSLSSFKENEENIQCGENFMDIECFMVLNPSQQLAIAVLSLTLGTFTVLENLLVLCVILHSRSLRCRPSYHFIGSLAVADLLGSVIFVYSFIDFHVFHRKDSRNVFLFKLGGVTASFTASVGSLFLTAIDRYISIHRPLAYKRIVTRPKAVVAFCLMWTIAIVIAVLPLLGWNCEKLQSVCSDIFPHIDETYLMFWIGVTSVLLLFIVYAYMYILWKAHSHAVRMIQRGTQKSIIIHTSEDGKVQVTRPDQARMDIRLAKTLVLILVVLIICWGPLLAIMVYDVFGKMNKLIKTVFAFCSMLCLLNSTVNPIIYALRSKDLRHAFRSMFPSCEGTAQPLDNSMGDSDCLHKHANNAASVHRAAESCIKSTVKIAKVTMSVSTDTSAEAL
Chain of Cannabinoid receptor (Homo sapiens) (P21554 whole entry, looked up): as the sequence (P21554 whole entry) above
Chain of Cannabinoid receptor (Homo sapiens) (P34972 whole entry, looked up): as the sequence (P34972 whole entry) above

Turning to `CCCCCn1cc(C(=O)O)c(=O)c2ccccc21`, the values for the Activity in test [1] and in test [2] were under 15% and under 20%, respectively.

On to `CCCCCn1cc(C(=O)NCc2ccc(OC)cc2)c(=O)c2ccccc21`, for which the Activity in test [1] is 51.7%; in test [2] it was under 10%.

In the case of `CCCCCn1cc(C(=O)Nc2ccc3ccccc3c2)c(=O)c2ccccc21`, the Activity is 63.9% in test [1] and under 10% in test [2].

What is called Ki is the equilibrium dissociation constant of an inhibitor or competing ligand from its target. A higher Ki goes with a looser hold on the target. `CCCCCn1cc(C(=O)N[C@@H](C)c2ccccc2)c(=O)c2ccccc21` came in with a Ki in test [3] of 784 nM. In other words, the sub-micromolar range.

Consider `CCCCCn1cc(C(=O)NCCc2ccc3c(c2)OCO3)c(=O)c2ccccc21`, for which the Activity worked out at 88.7% in test [1], 136% in test [4] and 43.6% in test [2]. The compound also registered a Ki in test [3] of 426 nM.

In the case of `CCCCCn1cc(C(=O)NC(C)c2ccccc2)c(=O)c2ccccc21` (racemic), the Activity in test [1] worked out at 101%; in test [4], 130%; in test [2], 68.3%. Also, the Ki in test [3] came out at 70.8 nM.

Consider `CC12CC3CC(C)(C1)CC(NC(=O)c1cn(Cc4ccccc4)c4ccccc4c1=O)(C3)C2`, for which the Activity is 86.3% in test [1], 121% in test [4] and 32.5% in test [2]. The compound further showed a Ki in test [3] of 664 nM.

For `CCCCCn1cc(C(=O)NC(C)c2cccc3ccccc23)c(=O)c2ccccc21` (racemic), the results for the Activity in test [1], in test [4] and in test [2] were 98.9%, 117% and 35.5%, respectively. In addition, the inhibition constant (Ki) in test [3] came to 174 nM.

On to `CCCCCn1cc(C(=O)N[C@H](C)c2cccc3ccccc23)c(=O)c2ccccc21`, for which the Activity in test [4] was 119%. In test [3], this compound gave a Ki of 125 nM.

As to `CCCCCn1cc(C(=O)NC23CC4CC(CC(C4)C2)C3)c(=O)c2ccccc21`, the Activity in test [1] was found to be 104%; in test [4], 126%; in test [2], 59%. Further, the Ki in test [3] came out at 16.4 nM.

Turning to `CCCCCCn1cc(C(=O)Nc2ccc(OC)cc2)c(=O)c2ccccc21`, the results for the Activity in test [1] and in test [2] were 28.2% and under 10%, respectively.

The compound `CCCCCn1cc(C(=O)N[C@H](C)c2ccc3ccccc3c2)c(=O)c2ccccc21` yielded an Activity in test [4] of 122%. In test [3], the affinity, expressed as Ki, was 584 nM.

For orientation: Emax means the greatest response seen or fitted, relative to the assay's reference. `CCCCCCC(C)(C)c1cc(O)c2c(c1)OC(C)(C)[C@@H]1CC=C(CO)C[C@@H]21` yielded an Activity in test [4] of 135%. This compound also showed an Emax in test [5] of 135%.

In test [4], `CCCCCCC(C)(C)c1ccc([C@@H]2C[C@H](O)CC[C@H]2CCCO)c(O)c1` gave an Activity of 146%. Moreover, in test [5], the Emax is 146%.

Take `CCCCCn1cc(C(=O)NCCc2ccccc2)c(=O)c2ccccc21`: the Activity in test [1] came out at 98.2%; in test [4], 136%; in test [2], 64.8%. The same compound yielded a Ki in test [3] of 201 nM.

In the case of `CCCCCn1cc(C(=O)Nc2cccc3ccccc23)c(=O)c2ccccc21`, the figures for the Activity in test [1], in test [4] and in test [2] were 90.6%, 124% and 65.9%, respectively. Besides, the results for the Ki in test [6] and in test [3] were 4080 nM and 371 nM, respectively. In addition, the Selectivity ratio in test [7] was found to be 11.

Broadly, the EC50 is the midpoint of the concentration-response curve. The low end stands for a more potent agent, the high end for a less potent agent. Regarding `CCCCCn1cc(C(=O)NC2CCCc3ccccc32)c(=O)c2ccccc21` (racemic), the Activity in test [1] is 96.5%; in test [4] it was 123%; in test [2], 79.7%. For the same compound, the results for the Ki in test [6] and in test [3] were 1050 nM and 60.2 nM, respectively. For the same compound, the Selectivity ratio in test [7] was 17. The same compound returned a 50% effective concentration (EC50) in test [5] of 157 nM. In addition, the Emax in test [5] was determined as 124%.

`CCCCn1cc(C(=O)Nc2cccc3ccccc23)c(=O)c2ccccc21`: the Activity in test [1] amounted to 85.4%; in test [4], 132%; in test [2] it was 45.3%. The same compound had a Ki in test [3] of 455 nM.

As to `Cc1ccc(Cn2nc(C(=O)NC3C4(C)CCC(C4)C3(C)C)cc2-c2ccc(Cl)c(C)c2)cc1` (stereo not given), the Activity in test [4] was found to be 21.6%. In test [5], this compound registered a maximal response (Emax) of 21.6%.

Compound `CCCC(C)(C)c1ccc2c(c1)OC(C)(C)[C@@H]1CC=C(C)C[C@@H]21` showed an Activity in test [4] of 148%. In test [3], the Ki worked out at 20.3 nM. Also, in test [5], the midpoint of the response, the EC50, lay at 146 nM and the Emax came out at 149%.

Consider `CCCCn1cc(C(=O)NCc2ccccc2)c(=O)c2ccccc21`, for which the Activity came to 44.9% in test [1] and 33.6% in test [2].

In the case of `CCCCCn1cc(C(=O)NC23CC4CC(C)(CC(C)(C4)C2)C3)c(=O)c2ccccc21`, the Activity in test [1] was 95.6%; in test [4], 131%; in test [2], 54.6%. In test [3], this compound displayed an inhibition constant Ki of 15.8 nM. Moreover, the concentration giving a half-maximal response (EC50) in test [5] is 14.1 nM. Also, in test [5], the Emax is 124%.

For `CCCCCn1cc(C(=O)Nc2ccc(C#N)cc2)c(=O)c2ccccc21`, the Activity in test [1] came out at 79.4%; in test [4] it was 133%; in test [2], 49.6%. The Ki in test [3] was 772 nM.

On to `CCCCCn1cc(C(=O)NCc2ccccc2)c(=O)c2ccccc21`, for which the Activity in test [1] worked out at 66.7%; in test [4] it was 129%; in test [2] it was 50.5%. Besides, in test [3], the Ki is over 1000 nM.

`CCCCCn1cc(C(=O)Nc2ccc(OC)cc2)c(=O)c2ccccc21`: the Activity was 60.1% in test [1] and under 20% in test [2].

`CCCCCn1cc(C(=O)Nc2ccc(-c3ccccc3)cc2)c(=O)c2ccccc21`: the Activity in test [1] and in test [2] was under 20% in each case.

For the compound `Cc1c(C(=O)c2cccc3ccccc23)c2cccc3c2n1[C@H](CN1CCOCC1)CO3`, the Activity in test [4] was determined as 128%. In test [5], the Emax was 126%.

On to `CCCCCCn1cc(C(=O)Nc2cccc3ccccc23)c(=O)c2ccccc21`, for which the Activity in test [1] came out at 80%; in test [4] it was 124%; in test [2], 53.3%. Besides, the inhibition constant (Ki) in test [3] was found to be 844 nM.

For the compound `CCCCCn1cc(C(=O)NC(C)c2ccc3ccccc3c2)c(=O)c2ccccc21` (racemic), the Activity in test [1] was 82.9%; in test [4], 122%; in test [2] it was under 10%. The inhibition constant Ki in test [3] is over 1000 nM.

Regarding `CCCCCn1cc(C(=O)N[C@H](C)c2ccccc2)c(=O)c2ccccc21`, the Activity in test [4] came out at 124%. Besides, the inhibition constant (Ki) was 1150 nM in test [6] and 37.1 nM in test [3]. Besides, the Selectivity ratio in test [7] was determined as 31. The same compound displayed an EC50 in test [5] of 16.8 nM. Also, the Emax in test [5] was determined as 129%.

The compound `CCCCCn1cc(C(=O)N[C@@H](C)c2ccc3ccccc3c2)c(=O)c2ccccc21` gave an inhibition constant (Ki) in test [3] of over 5000 nM.

As for `CCCCn1cc(C(=O)Nc2ccc(OC)cc2)c(=O)c2ccccc21`, the Activity in test [1] is 50.5%; in test [2] it was under 20%.

Regarding `CCCCCCn1cc(C(=O)NCc2ccccc2)c(=O)c2ccccc21`, the Activity is 54.6% in test [1] and 37.4% in test [2].

In test [3], `CCCCCn1cc(C(=O)N[C@@H](C)c2cccc3ccccc23)c(=O)c2ccccc21` displayed an inhibitory constant (Ki) of over 1000 nM.

As for `CCCCCn1cc(C(=O)Nc2ccc(Cl)c(Cl)c2)c(=O)c2ccccc21`, the Activity in test [1] was 68.1%; in test [4] it was 116%; in test [2] it was under 10%. In test [3], this compound registered a Ki of over 1000 nM.

In the case of `CCCCCn1cc(C(=O)NCCCc2ccccc2)c(=O)c2ccccc21`, the Activity in test [1] came to 85.5%; in test [4], 134%; in test [2], 32.8%. In test [3], the inhibition constant (Ki) was over 1000 nM.

For `CCCCCn1cc(C(=O)N2CCOCC2)c(=O)c2ccccc21`, the Activity in test [1] is 36.5%; in test [2], under 10%.

Consider `CCCCCn1cc(C(=O)NC2C3CC4CC(C3)CC2C4)c(=O)c2ccccc21` (stereo not given), for which the Activity in test [1] worked out at 104%; in test [4] it was 130%; in test [2], 37.8%. In addition, the Ki in test [6] came to 1920 nM; in test [3], 13.4 nM. Also, the Selectivity ratio in test [7] was 143. In test [5], this compound showed an EC50 of 24.8 nM. The Emax in test [5] was 126%.
